Source: ChEMBL document CHEMBL1140972, “Synthesis and structure-activity relationship of 3-phenylquinoxaline 1,4-di-N-oxide derivatives as antimalarial agents” (Eur J Med Chem, 2008)

Experiments:
[1] = Selectivity index, ratio of IC50 for human KB cells to IC50 for chloroquine-sensitive Plasmodium falciparum 3D7; assay type: toxicity, cell-based; settings: read-out: Ratio IC50
How it was run: (§1)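 KB IC50 divided by the parasite IC50 (K1 or 3D7). KB cells seeded at 4×10^4 cells/mL in RPMI 1640 with 10% heat-inactivated FCS and grown 24 h. Triplicate dilution series then added for 72 h. AlamarBlue for 2–4 h, fluorescence ex 530/em 585 nm, IC50 by curve fit. Podophyllotoxin as positive control.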

KB = experiment: Cytotoxicity against human KB cells after 48 hrs by alamar blue assay; assay type: cell-based
Plasmodium falciparum [2] = experiment: Antimalarial activity after 48 hrs against chloroquine-sensitive Plasmodium falciparum 3D7 by [3H]hypoxanthine uptake; assay type: functional, organism-based
How it was run: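 Asynchronous culture (65-75% rings, 0.5% parasitemia, 2.5% final hematocrit) in RPMI 1640 with 0.5% Albumax II, 0.2% glucose, 0.03% L-glutamine and 5 µM hypoxanthine. Triplicate wells with a 3-fold series of 10.0–0.0412 µg/mL; final DMSO ≤0.01%. 37 °C, 5% CO2: 24 h, then 0.2 µCi/well [3H]hypoxanthine for a further 24 h. Frozen, harvested, scintillation-counted. IC50 from curve fit; mean of 2–3 experiments.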

Plasmodium falciparum [3] = experiment: Antimalarial activity after 48 hrs against chloroquine-resistant Plasmodium falciparum K1 by [3H]hypoxanthine uptake; assay type: functional, organism-based
How it was run: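 Asynchronous P. falciparum K1 culture (65-75% ring stage, 0.5% parasitemia; chloroquine, pyrimethamine, cycloguanil resistant) at 2.5% hematocrit in RPMI 1640 with 0.5% Albumax II, glucose, L-glutamine, 5 µM hypoxanthine. Triplicate 3-fold dilutions 10.0–0.0412 µg/mL, DMSO ≤0.01% final, 37 °C, 5% CO2. [3H]-hypoxanthine (0.2 µCi/well) added at 24 h, incorporation counted after further 24 h. IC50 by curve fit, 2–3 experiments.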

[4] = Selectivity index, ratio of IC50 for human KB cells to IC50 for chloroquine-resistant Plasmodium falciparum K1; assay type: toxicity, cell-based; settings: read-out: Ratio IC50; how it was run: as §1
[5] = Resistant index, ratio of IC50 for chloroquine-resistant Plasmodium falciparum K1 to IC50 for chloroquine-sensitive Plasmodium falciparum 3D7; assay type: functional
How it was run: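 IC50 against K1 divided by IC50 against 3D7 (drug-sensitive NF54 clone). Both from [3H]-hypoxanthine incorporation over 48 h: asynchronous cultures at 0.5% parasitemia, 2.5% hematocrit, 3-fold dilutions 10.0–0.0412 µg/mL in triplicate. Label added at 24 h. Means of 2–3 independent experiments.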

SMILES	selectivity ratio [1]	IC50 (KB) [nM]	IC50 (Plasmodium falciparum [2]) [nM]	IC50 (Plasmodium falciparum [3]) [nM]	selectivity ratio [4]	Ratio IC50 [5]
N#Cc1c(-c2ccc(OC(F)(F)F)cc2)[n+]([O-])c2ccc(C(F)(F)F)cc2[n+]1[O-]	6.97	13400	1930	550	24.4	0.28
Cc1ccc(-c2c(C#N)[n+]([O-])c3cc(C)ccc3[n+]2[O-])cc1	19.2	25000	1300	950	26.2	0.73
